Test results reported in ChEMBL document CHEMBL4130549, “Synthesis and bioactivities study of new antibacterial peptide mimics: The dialkyl cationic amphiphiles” (Eur J Med Chem, 2018).
Activity calls are given as the source filed them. The rule behind the calls is not given here.

Experiments:
Escherichia coli [1] = test: Antibacterial activity against Escherichia coli ATCC 25922 after 16 to 20 hrs by broth microdilution method; assay type: functional
Outline: (§1)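 Broth microdilution per CLSI in cation-adjusted Mueller-Hinton broth; 4-6 h cultures (~10⁸ CFU/mL) diluted to ~10⁶ CFU/mL and mixed 1:1 with twofold dilutions of water-dissolved compound (256 to 0.5 µg/mL). Incubated 16-20 h at 37 °C; MIC read visually. Each concentration run in duplicate, whole experiment repeated at least twice. MRSA, KPC and NDM-1 strains were clinical isolates.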

Enterobacteriaceae [2] = test: Antibacterial activity against NDM-1-producing Enterobacteriaceae isolate N7 after 16 to 20 hrs by broth microdilution method; assay type: functional; outline: as §1
Klebsiella pneumoniae [3] = test: Antibacterial activity against carbapenemase-producing Klebsiella pneumoniae isolate K4 after 16 to 20 hrs by broth microdilution method; assay type: functional; outline: as §1
Klebsiella pneumoniae [4] = test: Antibacterial activity against carbapenemase-producing Klebsiella pneumoniae isolate K7 after 16 to 20 hrs by broth microdilution method; assay type: functional; outline: as §1
Enterobacteriaceae [5] = test: Antibacterial activity against NDM-1-producing Enterobacteriaceae isolate N4 after 16 to 20 hrs by broth microdilution method; assay type: functional; outline: as §1
Escherichia coli [6] = test: Induction of inner membrane permeabilization in Escherichia coli ATCC 25922 at 20 ug/ml measured every 2 mins for 12 mins by propidium iodide staining based fluorescence assay; assay type: functional, organism-based
Outline: (§2)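 Mid-log cells (~10^8 CFU/mL) pre-incubated with propidium iodide (10 µM, 50 µL), 30 min for S. aureus and 40 min for E. coli. Fluorescence (ex 535/em 617 nm) read for 8 min, then compound added to 20 µg/mL final and monitored every 2 min for 12 min. Water-treated control.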

Salmonella enterica = test: Antibacterial activity against Salmonella enterica after 16 to 20 hrs by broth microdilution method; assay type: functional; outline: as §1
Staphylococcus aureus [7] = test: Antibacterial activity against Staphylococcus aureus ATCC 29213 after 16 to 20 hrs by broth microdilution method; assay type: functional
Outline: (§3)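 CLSI broth microdilution in cation-adjusted Mueller-Hinton broth. A 4-6 h culture was diluted to about 10⁶ CFU/mL and mixed 1:1 with twofold compound dilutions (256–0.5 µg/mL before mixing) prepared from aqueous stocks. Plates were incubated at 37 °C for 16-20 h. Each concentration was tested in duplicate, and the experiment was repeated at least twice.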

Enterobacteriaceae [8] = test: Antibacterial activity against NDM-1-producing Enterobacteriaceae isolate N6 after 16 to 20 hrs by broth microdilution method; assay type: functional; outline: as §1
Enterobacteriaceae [9] = test: Antibacterial activity against NDM-1-producing Enterobacteriaceae isolate N1 after 16 to 20 hrs by broth microdilution method; assay type: functional; outline: as §1
Enterococcus faecalis = test: Antibacterial activity against Enterococcus faecalis after 16 to 20 hrs by broth microdilution method; assay type: functional; outline: as §1
Klebsiella pneumoniae [10] = test: Antibacterial activity against carbapenemase-producing Klebsiella pneumoniae isolate K5 after 16 to 20 hrs by broth microdilution method; assay type: functional; outline: as §1
Staphylococcus aureus [11] = test: Induction of inner membrane permeabilization in Staphylococcus aureus ATCC 29213 at 20 ug/ml measured every 2 mins for 12 mins by propidium iodide staining based fluorescence assay; assay type: functional, organism-based; outline: as §2
Enterobacteriaceae [12] = test: Antibacterial activity against NDM-1-producing Enterobacteriaceae after 16 to 20 hrs by broth microdilution method; assay type: functional; outline: as §1
Escherichia coli [13] = test: Induction of cytoplasmic membrane depolarization in Escherichia coli ATCC 25922 at 20 ug/ml measured every 2 mins for 12 mins by diSC35 staining based fluorescence assay; assay type: functional, organism-based
Outline: (§4)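 Mid-log cells (4–6 h) pelleted, washed and resuspended (~10^8 CFU/mL) in PBS for S. aureus, or in 5 mM HEPES, 5 mM glucose and 100 mM KCl (1:1:1) for E. coli. Preloaded with diSC35 (10 µM, 50 µL), 30 min for S. aureus and 40 min plus EDTA (200 µM, 50 µL) for E. coli. Baseline read 8 min (ex 622/em 670 nm), then compound added to 20 µg/mL final and read every 2 min for 12 min. Water control.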

Enterobacteriaceae [14] = test: Antibacterial activity against NDM-1-producing Enterobacteriaceae isolate N9 after 16 to 20 hrs by broth microdilution method; assay type: functional; outline: as §1
Enterobacteriaceae [15] = test: Antibacterial activity against NDM-1-producing Enterobacteriaceae isolate N5 after 16 to 20 hrs by broth microdilution method; assay type: functional; outline: as §1
Klebsiella pneumoniae [16] = test: Antibacterial activity against carbapenemase-producing Klebsiella pneumoniae isolate K1 after 16 to 20 hrs by broth microdilution method; assay type: functional; outline: as §1
Staphylococcus aureus [17] = test: Antibacterial activity against methicillin-resistant Staphylococcus aureus isolate M5 after 16 to 20 hrs by broth microdilution method; assay type: functional; outline: as §3
Klebsiella pneumoniae [18] = test: Antibacterial activity against carbapenemase-producing Klebsiella pneumoniae isolate K10 after 16 to 20 hrs by broth microdilution method; assay type: functional; outline: as §1
Staphylococcus aureus [19] = test: Induction of cytoplasmic membrane depolarization in Staphylococcus aureus ATCC 29213 at 20 ug/ml measured every 2 mins for 12 mins by diSC35 staining based fluorescence assay; assay type: functional, organism-based; outline: as §4
Klebsiella pneumoniae [20] = test: Antibacterial activity against carbapenemase-producing Klebsiella pneumoniae isolate K9 after 16 to 20 hrs by broth microdilution method; assay type: functional; outline: as §1
Enterobacteriaceae [21] = test: Antibacterial activity against NDM-1-producing Enterobacteriaceae isolate N2 after 16 to 20 hrs by broth microdilution method; assay type: functional; outline: as §1
Staphylococcus aureus [22] = test: Antibacterial activity against methicillin-resistant Staphylococcus aureus isolate M9 after 16 to 20 hrs by broth microdilution method; assay type: functional; outline: as §3
Staphylococcus aureus [23] = test: Antibacterial activity against methicillin-resistant Staphylococcus aureus isolate M6 after 16 to 20 hrs by broth microdilution method; assay type: functional; outline: as §3
Klebsiella pneumoniae [24] = test: Antibacterial activity against carbapenemase-producing Klebsiella pneumoniae isolate K6 after 16 to 20 hrs by broth microdilution method; assay type: functional; outline: as §1
[25] = Hemolytic activity in sheep RBC after 1 hr; assay type: ADME, cell-based, Ovis aries, Erythrocyte; conditions: sheep red blood cells (erythrocytes)
Outline: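 Sheep RBCs suspended at 5% in PBS; 150 µL added to 50 µL compound dilutions (5120 to 10 µg/mL series). Incubated 1 h at 37 °C, then centrifuged; supernatant absorbance read at 540 nm. Lysis (%) = (A−A0)/(Atotal−A0)×100, with untreated 5% RBC as A0 and 0.1% Triton X-100 as total.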

Klebsiella pneumoniae [26] = test: Antibacterial activity against carbapenemase-producing Klebsiella pneumoniae isolate K3 after 16 to 20 hrs by broth microdilution method; assay type: functional; outline: as §1
Enterobacteriaceae [27] = test: Antibacterial activity against NDM-1-producing Enterobacteriaceae isolate N10 after 16 to 20 hrs by broth microdilution method; assay type: functional; outline: as §1
Staphylococcus aureus [28] = test: Antibacterial activity against methicillin-resistant Staphylococcus aureus isolate M7 after 16 to 20 hrs by broth microdilution method; assay type: functional; outline: as §3
Staphylococcus aureus [29] = test: Antibacterial activity against methicillin-resistant Staphylococcus aureus isolate M8 after 16 to 20 hrs by broth microdilution method; assay type: functional; outline: as §3
Staphylococcus aureus [30] = test: Antibacterial activity against methicillin-resistant Staphylococcus aureus isolate M10 after 16 to 20 hrs by broth microdilution method; assay type: functional; outline: as §3
Staphylococcus aureus [31] = test: Antibacterial activity against methicillin-resistant Staphylococcus aureus isolate M2 after 16 to 20 hrs by broth microdilution method; assay type: functional; outline: as §3
Staphylococcus aureus [32] = test: Antibacterial activity against methicillin-resistant Staphylococcus aureus isolate M3 after 16 to 20 hrs by broth microdilution method; assay type: functional; outline: as §3
Staphylococcus aureus [33] = test: Antibacterial activity against methicillin-resistant Staphylococcus aureus isolate M4 after 16 to 20 hrs by broth microdilution method; assay type: functional; outline: as §3
Klebsiella pneumoniae [34] = test: Antibacterial activity against carbapenemase-producing Klebsiella pneumoniae isolate K8 after 16 to 20 hrs by broth microdilution method; assay type: functional; outline: as §1
Staphylococcus aureus [35] = test: Antibacterial activity against methicillin-resistant Staphylococcus aureus isolate M1 after 16 to 20 hrs by broth microdilution method; assay type: functional; outline: as §3
Escherichia coli [36] = test: Induction of outer membrane permeabilization in Escherichia coli ATCC 25922 at 20 ug/ml measured every 2 mins for 12 mins by NPN staining based fluorescence assay; assay type: functional, organism-based
Outline: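 Mid-log E. coli (~10^8 CFU/mL) in black plates pre-incubated about 40 min with NPN (10 µM, 50 µL). Baseline read 8 min (ex 350/em 420 nm), then compound added to 20 µg/mL final and fluorescence followed every 2 min for 12 min. Water-treated control.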

Enterobacteriaceae [37] = test: Antibacterial activity against NDM-1-producing Enterobacteriaceae isolate N8 after 16 to 20 hrs by broth microdilution method; assay type: functional; outline: as §1
Enterobacteriaceae [38] = test: Antibacterial activity against NDM-1-producing Enterobacteriaceae isolate N3 after 16 to 20 hrs by broth microdilution method; assay type: functional; outline: as §1
Klebsiella pneumoniae [39] = test: Antibacterial activity against carbapenemase-producing Klebsiella pneumoniae after 16 to 20 hrs by broth microdilution method; assay type: functional; outline: as §1
Staphylococcus aureus [40] = test: Antibacterial activity against methicillin-resistant Staphylococcus aureus after 16 to 20 hrs by broth microdilution method; assay type: functional; outline: as §3
Klebsiella pneumoniae [41] = test: Antibacterial activity against carbapenemase-producing Klebsiella pneumoniae isolate K2 after 16 to 20 hrs by broth microdilution method; assay type: functional; outline: as §1

CCCCCCCN(CCCCCCC)C(=O)[C@@H](N)CCCCN.Cl.Cl
MIC (Escherichia coli [1]): 8 µg/mL | MIC (Enterobacteriaceae [2]): 32 µg/mL | MIC (Klebsiella pneumoniae [3]): 16 µg/mL | MIC (Klebsiella pneumoniae [4]): 16 µg/mL | MIC (Enterobacteriaceae [5]): 32 µg/mL | Activity (Escherichia coli [6]): Active | MIC (Salmonella enterica): 16 µg/mL | MIC (Staphylococcus aureus [7]): 8 µg/mL | MIC (Enterobacteriaceae [8]): 16 µg/mL | MIC (Enterobacteriaceae [9]): 32 µg/mL | MIC (Enterococcus faecalis): 8 µg/mL | MIC (Klebsiella pneumoniae [10]): 16 µg/mL | Activity (Staphylococcus aureus [11]): Active | MIC (Enterobacteriaceae [12]): 16 µg/mL | Activity (Escherichia coli [13]): Active | MIC (Enterobacteriaceae [14]): 16 µg/mL | MIC (Enterobacteriaceae [15]): 16 µg/mL | MIC (Klebsiella pneumoniae [16]): 16 µg/mL | MIC (Staphylococcus aureus [17]): 8 µg/mL | MIC (Klebsiella pneumoniae [18]): 16 µg/mL | Activity (Staphylococcus aureus [19]): Active | MIC (Klebsiella pneumoniae [20]): 16 µg/mL | MIC (Enterobacteriaceae [21]): 32 µg/mL | MIC (Staphylococcus aureus [22]): 4 µg/mL | MIC (Staphylococcus aureus [23]): 4 µg/mL | MIC (Klebsiella pneumoniae [24]): 16 µg/mL | HC50 at 1 h [25]: 434 µg/mL | MIC (Klebsiella pneumoniae [26]): 16 µg/mL | MIC (Enterobacteriaceae [27]): 16 µg/mL | MIC (Staphylococcus aureus [28]): 4 µg/mL | MIC (Staphylococcus aureus [29]): 8 µg/mL | MIC (Staphylococcus aureus [30]): 4 µg/mL | MIC (Staphylococcus aureus [31]): 16 µg/mL | MIC (Staphylococcus aureus [32]): 16 µg/mL | MIC (Staphylococcus aureus [33]): 16 µg/mL | MIC (Klebsiella pneumoniae [34]): 16 µg/mL | MIC (Staphylococcus aureus [35]): 8 µg/mL | Activity (Escherichia coli [36]): Active | MIC (Enterobacteriaceae [37]): 32 µg/mL | MIC (Enterobacteriaceae [38]): 32 µg/mL | MIC (Klebsiella pneumoniae [39]): 16 µg/mL | MIC (Staphylococcus aureus [40]): 4 µg/mL | MIC (Klebsiella pneumoniae [41]): 16 µg/mL

CCCCCCCCN(CCCCCCCC)C(=O)[C@@H](N)C(C)O.Cl (stereo partly specified)
MIC (Escherichia coli [1]): 16 µg/mL | MIC (Enterobacteriaceae [2]): > 64 µg/mL | MIC (Klebsiella pneumoniae [3]): 64 µg/mL | MIC (Klebsiella pneumoniae [4]): 64 µg/mL | MIC (Enterobacteriaceae [5]): 64 µg/mL | Activity (Escherichia coli [6]): Active | MIC (Salmonella enterica): 64 µg/mL | MIC (Staphylococcus aureus [7]): 4 µg/mL | MIC (Enterobacteriaceae [8]): > 64 µg/mL | MIC (Enterobacteriaceae [9]): > 64 µg/mL | MIC (Enterococcus faecalis): 8 µg/mL | MIC (Klebsiella pneumoniae [10]): 64 µg/mL | Activity (Staphylococcus aureus [11]): Active | MIC (Enterobacteriaceae [12]): 64 µg/mL | Activity (Escherichia coli [13]): Active | MIC (Enterobacteriaceae [14]): > 64 µg/mL | MIC (Enterobacteriaceae [15]): 64 µg/mL | MIC (Klebsiella pneumoniae [16]): 64 µg/mL | MIC (Staphylococcus aureus [17]): 8 µg/mL | MIC (Klebsiella pneumoniae [18]): 64 µg/mL | Activity (Staphylococcus aureus [19]): Active | MIC (Klebsiella pneumoniae [20]): 64 µg/mL | MIC (Enterobacteriaceae [21]): > 64 µg/mL | MIC (Staphylococcus aureus [22]): 8 µg/mL | MIC (Staphylococcus aureus [23]): 8 µg/mL | MIC (Klebsiella pneumoniae [24]): 64 µg/mL | HC50 at 1 h [25]: 268 µg/mL | MIC (Klebsiella pneumoniae [26]): 64 µg/mL | MIC (Enterobacteriaceae [27]): > 64 µg/mL | MIC (Staphylococcus aureus [28]): 8 µg/mL | MIC (Staphylococcus aureus [29]): 8 µg/mL | MIC (Staphylococcus aureus [30]): 8 µg/mL | MIC (Staphylococcus aureus [31]): 4 µg/mL | MIC (Staphylococcus aureus [32]): 4 µg/mL | MIC (Staphylococcus aureus [33]): 4 µg/mL | MIC (Klebsiella pneumoniae [34]): 64 µg/mL | MIC (Staphylococcus aureus [35]): 8 µg/mL | Activity (Escherichia coli [36]): Active | MIC (Enterobacteriaceae [37]): > 64 µg/mL | MIC (Enterobacteriaceae [38]): 64 µg/mL | MIC (Klebsiella pneumoniae [39]): 64 µg/mL | MIC (Staphylococcus aureus [40]): 8 µg/mL | MIC (Klebsiella pneumoniae [41]): 64 µg/mL
